Test results taken from ChEMBL document CHEMBL4368903, “Identification of GSK3186899/DDD853651 as a Preclinical Development Candidate for the Treatment of Visceral Leishmaniasis” (J Med Chem, 2019).
Converted amounts (≈) assume the structure as drawn. The source made the active and inactive calls. The rule behind the calls is not given here.

Legend:
[1] = test system: Leishmania donovani; assay: Antileishmanial activity against Leishmania donovani […] in human THP1 cells by intramacrophage assay; type: functional, organism-based; settings: Leishmania donovani, THP-1
[2] = Intrinsic clearance in CD1 mouse liver microsomes at 0.5 uM after 3 to 30 mins in presence of NADPH by UPLC-MS/MS analysis; type: ADME, Microsome
In short: (§1)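 0.5 μM compound with female CD1 mouse or human liver microsomes, started with excess NADPH in 50 mM potassium phosphate pH 7.4. Aliquots at 0, 3, 6, 9, 15 and 30 min quenched in acetonitrile with internal standard. UPLC-MS/MS; rate constant from exponential decay of compound/IS ratio. Verapamil as positive control.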

[3] = Intrinsic clearance in human liver microsomes at 0.5 uM after 3 to 30 mins in presence of NADPH by UPLC-MS/MS analysis; type: ADME, Microsome; in short: as §1
[4] = Kinetic aqueous solubility of the compound in phosphate buffer at pH 7.4 by CLND assay; type: physicochemical; settings: phosphate buffer, read-out: Kinetic_solubility
In short: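 From 10 mM DMSO stock diluted 1:20 into pH 7.4 PBS, equilibrated 1 h at RT, filtered. Filtrate quantified by calibrated flow-injection CLND. Dynamic range 1–500 μM.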

[5] = Solubility of compound in fasted simulated intestinal fluid at 1 mg after 4 hrs by HPLC-UV analysis; type: physicochemical; settings: fasted simulated intestinal fluid
In short: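 1 mg solid shaken in 1 mL FaSSIF (3 mM sodium taurocholate, 0.75 mM lecithin, phosphate buffer pH 6.5) at 900 rpm for 4 h at room temperature, then filtered. Supernatant quantified by HPLC-UV against single-point DMSO calibration. Range 1–1000 μg/mL.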

[6] = test system: Leishmania donovani; assay: Antileishmanial activity against Leishmania donovani LV9 amastigotes infected in BALB/c mouse assessed as suppression of parasite load within liver at 25 mg/kg, po administered bid for 10 days relative to control; type: functional
In short: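 Female BALB/c mice, 5 per group, infected i.v. with about 2×10^7 L. donovani LV9 amastigotes harvested from infected hamster spleen. Oral dosing starts day 7 post-infection, in 0.5% HPMC/0.4% Tween 80/0.5% benzyl alcohol, or 10% DMSO/60% PEG400/30% water for the 5-day 50 mg/kg regimen. Dosing solutions made fresh daily. Killed day 14 (5-day) or 19 (10-day). Liver smears give LDU (amastigotes/500 nucleated cells × organ weight). Mean LDU compared with vehicle control gives % suppression.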

[7] = target: Cytochrome P450 3A4 (Homo sapiens, UniProt P08684); assay: Inhibition of CYP3A4 in human liver microsomes using midazolam as substrate preincubated for 20 mins followed by substrate addition and measured after 5 mins by LC-MS/MS analysis; type: ADME
Sequence of Cytochrome P450 3A4 (P08684 whole entry): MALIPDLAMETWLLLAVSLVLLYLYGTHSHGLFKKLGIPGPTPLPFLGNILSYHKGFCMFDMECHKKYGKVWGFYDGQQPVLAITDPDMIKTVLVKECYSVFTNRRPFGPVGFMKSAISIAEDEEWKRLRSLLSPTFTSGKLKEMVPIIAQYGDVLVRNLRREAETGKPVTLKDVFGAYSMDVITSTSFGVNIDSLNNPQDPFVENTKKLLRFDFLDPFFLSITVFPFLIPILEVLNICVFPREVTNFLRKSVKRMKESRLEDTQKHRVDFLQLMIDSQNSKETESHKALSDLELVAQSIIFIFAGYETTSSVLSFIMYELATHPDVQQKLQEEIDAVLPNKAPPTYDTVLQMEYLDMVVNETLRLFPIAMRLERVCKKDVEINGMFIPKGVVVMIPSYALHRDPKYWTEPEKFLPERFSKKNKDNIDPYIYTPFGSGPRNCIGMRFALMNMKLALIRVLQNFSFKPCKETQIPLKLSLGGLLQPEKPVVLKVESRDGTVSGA
In short: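 Pooled human liver microsomes (final 0.1 mg/mL) with midazolam marker substrate, monitoring CYP3A4-specific metabolite. Test compound at eight concentrations, 0.1–100 μM, final organic ≤0.5%. Preincubated at 37 °C for 20 min, then substrate or cofactor added and incubated 5 min at 37 °C. Stopped with ice-cold acetonitrile; LC-MS/MS read-out gives pIC50.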

[8] = Mutagenicity in Salmonella typhimurium at 1500 ug/plate by Ames test; type: toxicity; settings: salmonella enterica subsp. enterica serovar typhimurium
[9] = test system: Lymphoma cell line; assay: Clastogenicity in mouse Lymphoma cells at 120 ug/ml; type: toxicity, cell-based
[10] = target: Voltage-gated inwardly rectifying potassium channel KCNH2 (Homo sapiens, UniProt Q12809); assay: Inhibition of human ERG by patch clamp assay
Sequence of Voltage-gated inwardly rectifying potassium channel KCNH2 (Q12809 whole entry): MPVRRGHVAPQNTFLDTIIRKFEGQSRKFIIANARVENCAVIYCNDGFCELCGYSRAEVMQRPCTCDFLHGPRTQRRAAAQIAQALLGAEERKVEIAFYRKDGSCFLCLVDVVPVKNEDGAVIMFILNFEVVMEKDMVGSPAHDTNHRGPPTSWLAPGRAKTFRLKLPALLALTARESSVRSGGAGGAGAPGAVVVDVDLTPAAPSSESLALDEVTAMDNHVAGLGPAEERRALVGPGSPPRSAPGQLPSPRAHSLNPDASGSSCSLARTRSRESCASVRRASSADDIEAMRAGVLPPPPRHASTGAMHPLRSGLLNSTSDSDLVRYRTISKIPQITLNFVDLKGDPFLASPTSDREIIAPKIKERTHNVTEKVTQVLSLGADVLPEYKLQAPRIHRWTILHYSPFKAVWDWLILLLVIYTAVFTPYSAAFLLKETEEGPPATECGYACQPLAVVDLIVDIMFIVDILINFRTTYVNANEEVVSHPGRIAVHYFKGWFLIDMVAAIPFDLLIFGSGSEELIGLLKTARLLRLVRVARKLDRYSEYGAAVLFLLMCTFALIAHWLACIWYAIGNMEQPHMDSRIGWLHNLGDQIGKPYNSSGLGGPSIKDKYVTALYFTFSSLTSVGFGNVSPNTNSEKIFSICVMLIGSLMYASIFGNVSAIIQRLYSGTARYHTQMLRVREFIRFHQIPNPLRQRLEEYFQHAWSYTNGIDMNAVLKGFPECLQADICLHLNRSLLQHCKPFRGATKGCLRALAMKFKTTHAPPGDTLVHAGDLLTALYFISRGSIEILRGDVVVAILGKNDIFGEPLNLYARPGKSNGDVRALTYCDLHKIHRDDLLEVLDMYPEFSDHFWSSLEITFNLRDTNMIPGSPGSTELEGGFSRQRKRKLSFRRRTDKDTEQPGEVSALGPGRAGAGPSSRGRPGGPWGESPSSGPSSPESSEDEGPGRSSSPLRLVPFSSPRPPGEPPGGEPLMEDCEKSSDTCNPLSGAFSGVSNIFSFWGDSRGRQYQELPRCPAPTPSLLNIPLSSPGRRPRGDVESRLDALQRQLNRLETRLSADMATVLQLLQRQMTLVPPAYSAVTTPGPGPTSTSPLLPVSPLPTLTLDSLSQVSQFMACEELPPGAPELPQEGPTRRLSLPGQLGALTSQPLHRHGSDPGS

[11] = Toxicity in Crl:WI(Han) rat assessed as increase in ALP at 1000 mg/kg/day, po via gavage for 7 days; type: organism-based; settings: in vivo, 168 h
In short: (§2)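 Male Crl:WI(Han) rats given oral gavage daily for 7 days at 100, 300 and 1000 mg/kg/day. Clinical signs, macroscopic findings, clinical pathology versus controls, and a liver gene expression panel for hepatic toxicity mechanisms.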

[12] = Toxicity in Crl:WI(Han) rat assessed as decrease in calcium levels at 1000 mg/kg/day, po via gavage for 7 days; type: organism-based; settings: in vivo, 168 h
[13] = Toxicity in Crl:WI(Han) rat assessed as increase in plasma glucose levels at 1000 mg/kg/day, po via gavage for 7 days; type: organism-based; settings: in vivo, 168 h; in short: as §2
[14] = Toxicity in Crl:WI(Han) rat assessed as decrease in RBC levels at 300 to 1000 mg/kg/day, po via gavage for 7 days; type: organism-based; settings: in vivo, 168 h
[15] = Toxicity in Crl:WI(Han) rat assessed as decrease in HCT levels at 300 to 1000 mg/kg/day, po via gavage for 7 days; type: organism-based; settings: in vivo, 168 h
[16] = Toxicity in Crl:WI(Han) rat assessed as decrease in hemoglobin levels at 300 to 1000 mg/kg/day, po via gavage for 7 days; type: organism-based; settings: in vivo, 168 h
[17] = Toxicity in Crl:WI(Han) rat assessed as decrease in albumin levels at 300 mg/kg/day, po via gavage for 7 days; type: organism-based; settings: in vivo, 168 h
[18] = Toxicity in Crl:WI(Han) rat assessed as increase in triglycerides levels at 300 mg/kg/day, po via gavage for 7 days; type: organism-based; settings: in vivo, 168 h; in short: as §2
[19] = Toxicity in rabbit cardiac ventricular wedge assessed as QT shortening at 30 uM relative to control; type: tissue-based, Oryctolagus cuniculus, Cardiac ventricle
[20] = Cardiotoxicity in Crl:WI(Han) rat up to 1000 mg/kg, po via gavage; type: toxicity, organism-based; settings: in vivo
In short: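 Conscious unrestrained telemetered male CRL:WI(Han) rats given a single oral dose of vehicle or test article up to 1000 mg/kg. Cardiovascular and electrocardiographic parameters monitored.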

[21] = Therapeutic index, ratio of fCmax in conscious unrestrained telemetered Crl:WI(Han) rat at 300 mg/kg/day, po via gavage for 7 days measured on day 1 to fCmax in Leishmania donovani LV9 amastigotes infected BALB/c mouse at 25 mg/kg, po administered bid for 10 days measured on day 1; type: organism-based; settings: in vivo, read-out: TI
In short: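 Index = free Cmax on day 1 of the rat cardiovascular study / free Cmax on day 1 of the mouse efficacy model. Rat arm: conscious, unrestrained, telemetered male CRL:WI(Han) rats given a single oral dose (up to 1000 mg/kg). Mouse arm: female BALB/c infected i.v. with L. donovani LV9 amastigotes, dosed orally twice daily from day 7 post-infection in 0.5% HPMC, 0.4% Tween 80, 0.5% benzyl alcohol.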

[22] = target: Cyclin-dependent kinase 2 (Homo sapiens) (UniProt P24941); assay: Inhibition of human CDK2 by kinobeads-based assay
[23] = Toxicity in Crl:WI(Han) rat assessed as drug tolerability dose at 100 to 1000 mg/kg/day, po via gavage for 7 days; type: organism-based; settings: in vivo, read-out: Activity
In short: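 Male Crl:WI(Han) rats dosed by oral gavage once daily in a 7-day repeat-dose study at 100, 300 and 1000 mg/kg/day. Tolerated doses judged from in-life and clinical signs, macroscopic observations, histopathology, clinical pathology and liver gene expression profiling versus controls.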

[24] = Ratio of AUC (0 to 24 hrs) in conscious unrestrained telemetered Crl:WI(Han) rat at 300 mg/kg/day, po via gavage for 7 days measured on day 7 to AUC (0 to 24 hrs) in Leishmania donovani LV9 amastigotes infected BALB/c mouse at 25 mg/kg, po administered bid for 10 days measured on day 10; type: ADME, organism-based; settings: in vivo, read-out: TI
In short: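 Index = AUC0–24 on day 7 of the rat study / AUC0–24 on day 10 of the mouse efficacy model. Rat arm: male Crl:WI(Han) rats, oral gavage once daily for 7 days at 100, 300 or 1000 mg/kg/day. Mouse arm: female BALB/c infected i.v. with ~2×10^7 L. donovani LV9 amastigotes, dosed orally twice daily for 10 days from day 7 post-infection in 0.5% HPMC, 0.4% Tween 80, 0.5% benzyl alcohol.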

[25] = Toxicity in Crl:WI(Han) rat assessed as effect on life and clinical signs at 100 to 1000 mg/kg/day, po via gavage for 7 days; type: organism-based; settings: in vivo, 168 h; in short: as §2
[26] = Toxicity in Crl:WI(Han) rat assessed as effect on macro observations parameters at 100 to 1000 mg/kg/day, po via gavage for 7 days; type: organism-based; settings: in vivo, 168 h; in short: as §2
[27] = Toxicity in Crl:WI(Han) rat assessed as decrease in total protein levels at 300 mg/kg/day, po via gavage for 7 days; type: organism-based; settings: in vivo, 168 h
[28] = Toxicity in Crl:WI(Han) rat assessed as increase in CYP1A1 gene expression in liver at 100 to 1000 mg/kg/day, po via gavage for 7 days; type: organism-based; settings: in vivo, 168 h; in short: as §2
[29] = Toxicity in Crl:WI(Han) rat assessed as effect on liver gene expression in liver at 100 to 1000 mg/kg/day, po via gavage for 7 days; type: organism-based; settings: in vivo, 168 h; in short: as §2

`C[C@H]1CN(c2n[nH]c3nc(N[C@H]4CC[C@H](NS(=O)(=O)CCC(F)(F)F)CC4)ncc23)CCO1` [GSK-3186899] showed an EC50 [1] of 1.26 µM, a CLH [2] of under 0.5 mL/min/g and a CLH [3] of 0.7 mL/min/g. The solubility kinetic [4] was 99 µM (≈ 48.7 µg/mL), the solubility at 4 h [5] was 17 to 64 µg/mL (≈ 34.6 to 130 µM) and the Activity [6] was over 95%. The IC50 [7] was over 39.8 µM, the Activity [8] was “Non-Toxic” and the Activity [9] was “Non-Toxic”. The IC50 [10] was over 30 µM, the Activity [11] was “Toxic” and the Activity [12] was “Toxic”. The Activity [13] was “Toxic”, the Activity [14] was “Toxic” and the Activity [15] was “Toxic”. The Activity [16] was “Toxic”, the Activity [17] was “Toxic” and the Activity [18] was “Toxic”. For the same compound, the Activity [19] was 8.9%, the Activity [20] was “Non-Toxic” and the selectivity ratio [21] was 3. The inhibition [22] was “inactive”, the MTD at 168 h [23] was 100 to 1000 mg/kg and the selectivity ratio [24] was 13. For the same compound, the Activity [25] was “Non-Toxic”, the Activity [26] was “Non-Toxic” and the Activity [27] was “Toxic”. For the same compound, the Activity [28] was “Non-Toxic” and the Activity [29] was “Non-Toxic”.
